# Reference: ChEMBL document CHEMBL1122650, “Synthesis and central nervous system properties of 2-[(alkoxycarbonyl)amino]-4(5)-phenyl-2-imidazolines” (J Med Chem, 1984)
# The source made the active and inactive calls. No cut-off for these calls is given here.
# Columns and labels:
# [1] = HPLC capacity factor (k'); type: ADME
# [2] = organism: Mus musculus; assay: Mouse behavior activity was determined;S= Stimulant Weak.; type: functional, organism-based
# [3] = organism: Mus musculus; assay: Compound was evaluated for maximal electroshock antagonism (MES) against mice; type: functional
# Procedure, shortened: (§1)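 Male HLa (ICR) BR mice, groups of eight to ten, dosed ip (aqueous solution) 15 min before transcorneal electroshock (50 mA, 0.2 s). End point: abolition of tonic hind-limb extension; quantal ED50 by Litchfield-Wilcoxon.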
# [4] = Lethal dose in mouse, in groups of ten; type: toxicity, organism-based; settings: in vivo
# [5] = test system: Mus musculus; assay: Compound was evaluated in vivo for reserpine hypothermia after oral administration in mouse. Minimum active dose was reported,; type: functional
# Procedure, shortened: (§2)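 Male HLa (ICR) BR mice, 18-24 g, in groups of eight; reserpine 5 mg/kg ip given 2 h before oral test compound as aqueous solution. Rectal temperature taken hourly; 1-4-h hypothermia assessed by analysis of variance.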
# [6] = test system: Mus musculus; assay: Compound was evaluated in vivo for reserpine hypothermia after oral administration in mouse Minimum active dose was reported; Inactive; type: functional, organism-based; procedure, shortened: as §2
# [7] = organism: Mus musculus; assay: Compound was evaluated for antagonism of reserpine induced hypothermia; Inactive.; type: functional, organism-based; procedure, shortened: as §2
# [8] = organism: Mus musculus; assay: Mouse behavior activity was determined; Dwk= Depressant Weak.; type: functional, organism-based
# Procedure, shortened: (§3)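 Male Simonsen (ICR) fBR mice, 18-24 g, groups of three, given 3, 10, 30, 100, 300 or 1000 mg/kg ip as aqueous solution and observed for behavioral profile; deaths followed up to 7 days.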
# [9] = organism: Mus musculus; assay: Compound was evaluated for maximal electroshock antagonism (MES) against mice; Inactive; type: functional, organism-based; procedure, shortened: as §1
# [10] = organism: Mus musculus; assay: Mouse behavior activity was determined; D=-Depressant.; type: functional, organism-based; procedure, shortened: as §3
# [11] = organism: Mus musculus; assay: Righting ability was determined in mice after rapid rolling (aroused); type: functional
# Procedure, shortened: (§4)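 Male Simonsen (ICR) fBR mice, 18-24 g, groups of ten, dosed with aqueous compound. Righting ability checked before (unaroused) and after (aroused) rapid rolling in the hand; ED50 by Litchfield-Wilcoxon method.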
# [12] = organism: Mus musculus; assay: Righting ability was determined in mice before rapid rolling (unaroused);; type: functional; procedure, shortened: as §4
# [13] = organism: Mus musculus; assay: Evaluated for antagonism of reserpine induced hypothermia; type: functional; procedure, shortened: as §2
# [14] = test system: Mus musculus; assay: Compound was evaluated in vivo for reserpine hypothermia after oral administration in mouse. Minimum active dose was reported, with the percent reversal at 10 mg/kg in parenthesis.; type: functional
# Procedure, shortened: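 Male HLa (ICR) BR mice (18-24 g), groups of eight, dosed ip with 5 mg/kg reserpine 2 h before oral test compound given as aqueous solution. Rectal temperature measured hourly; 1-4-h thermia assessed by analysis of variance.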
# [15] = Compound was evaluated for lethal dose in mouse in groups of ten (values in parentheses indicates 95% confidence limits); type: toxicity, organism-based; settings: in vivo
# [16] = test system: Mus musculus; assay: Reserpine hypothermia antagonism in mouse administered perorally with 5 mg/kg of reserpine 2 hour prior to test compound administration; type: functional; settings: route oral
# [17] = organism: Mus musculus; assay: (§5) Inhibition of radioactive NE [3H]norepinephrine uptake into mouse heart; type: functional
# Procedure, shortened: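 Mice received compound ip before iv [3H]NE. At 3 h after [3H]NE, hearts were removed, washed, weighed, dissolved in Protosol and counted as dpm per mg tissue. Dose-response curves derived by linear regression.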
# [18] = molecular target: Norepinephrine transporter (Rattus norvegicus, UniProt Q9WTR4); assay: (§6) Inhibition of the NE [3H]norepinephrine uptake by rat brain slices In vitro; type: tissue-based
# Procedure, shortened: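 Rat cerebral cortex slices at 5 mg tissue/mL Krebs-Henseleit buffer, incubated at 37 °C; blanks incubated at 4 °C, controls without drug. After 20 min, incubation stopped by filtration and tissue radioactivity measured. IC50 taken from linear regression of uptake inhibition.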
# [19] = organism: Mus musculus; assay: Compound was evaluated for maximal electroshock antagonism (MES) against mice (values in parentheses indicates 95% confidence limits); type: functional
# Procedure, shortened: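 Male HLa (ICR) BR mice, groups of eight to ten, given compound ip as aqueous solution 15 min before transcorneal electroshock (50 mA, 0.2 s). End point was abolition of tonic hind-limb extension; quantal ED50 derived by Litchfield-Wilcoxon.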
# [20] = organism: Mus musculus; assay: Mouse behavior activity was determined; ST = Stimulant(Weak); type: functional, organism-based
# Procedure, shortened: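 Male Simonsen (ICR) fBR mice (18-24 g) given 3, 10, 30, 100, 300 or 1000 mg/kg ip as aqueous solution and observed for behaviour in groups of three.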
# [21] = organism: Mus musculus; assay: as §5; type: functional; remark: listed apart in the source
# Procedure, shortened: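 Mice dosed ip (aqueous solution) before iv [3H]NE; hearts removed 3 h after label, washed, weighed, dissolved in Protosol and counted as dpm per mg tissue. Dose-response from linear regression.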
# [22] = organism: Rattus norvegicus; assay: Inhibition of the 5-HT [14C]5-HT) uptake by rat brain slices In vitro; type: functional
# Procedure, shortened: (§7)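 Rat cerebral cortex slices, 5 mg tissue per mL Krebs-Henseleit buffer, incubated at 37 °C with [3H]NE or [14C]5-HT; blanks at 4 °C, undosed controls. Stopped after 20 min by filtration; slice radioactivity counted; IC50 from linear regression of uptake inhibition.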
# [23] = organism: Rattus norvegicus; assay: Inhibition of the NE [3H]Norepinephrine uptake by rat brain slices In vitro; type: functional
# [24] = organism: Rattus norvegicus; assay: Inhibition of the 5-HT [14C]5-HT uptake by rat brain slices In vitro; type: functional; procedure, shortened: as §7
# [25] = organism: Rattus norvegicus; assay: as §6; type: functional
# Chain of Norepinephrine transporter (Q9WTR4 whole entry): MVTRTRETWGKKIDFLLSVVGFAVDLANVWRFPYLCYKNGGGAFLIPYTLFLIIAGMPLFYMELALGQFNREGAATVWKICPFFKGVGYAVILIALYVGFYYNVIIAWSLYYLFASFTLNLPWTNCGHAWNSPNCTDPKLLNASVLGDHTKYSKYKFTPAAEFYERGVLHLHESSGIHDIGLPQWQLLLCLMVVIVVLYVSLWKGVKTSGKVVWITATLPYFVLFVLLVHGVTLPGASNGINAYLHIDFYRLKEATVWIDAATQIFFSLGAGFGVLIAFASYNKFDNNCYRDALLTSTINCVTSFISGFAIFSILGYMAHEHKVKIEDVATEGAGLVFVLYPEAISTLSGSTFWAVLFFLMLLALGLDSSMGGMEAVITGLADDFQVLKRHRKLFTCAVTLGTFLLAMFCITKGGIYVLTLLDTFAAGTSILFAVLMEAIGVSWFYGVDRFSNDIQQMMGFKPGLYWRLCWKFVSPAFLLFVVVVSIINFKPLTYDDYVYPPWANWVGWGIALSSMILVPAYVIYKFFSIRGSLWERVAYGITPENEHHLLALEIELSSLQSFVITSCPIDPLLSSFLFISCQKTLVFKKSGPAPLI
smiles,measurement,setting,value
COC(=O)NC1=NC(c2ccc(Cl)cc2)CN1 (stereo not given),Log k',[1],0.31
same,Mouse behavior activity,[2],Stimulant weak
same,ED50,[3],~200 mg/kg
same,LD50,[4],500 mg/kg
COC(=O)NC1=NC(c2cccc(Cl)c2Cl)CN1C (stereo not given),Log k',[1],0.91
same,ED50,[5],23 mg/kg
same,ED50,[3],30 mg/kg
CCCCCCOC(=O)NC1=NC(c2ccc(Cl)cc2)CN1 (stereo not given),Log k',[1],2.18
same,ED50,[6],inactive
same,HYPO,[7],inactive
same,Mouse behavior activity,[8],Depressant - weak
same,ED50,[9],inactive
same,LD50,[4],200 mg/kg
COC(=O)NC1=NC(c2ccccc2C)CN1 (stereo not given),Log k',[1],0.16
same,Mouse behavior activity,[10],Depressant
same,ED50,[3],55 mg/kg
same,Loss of righting reflex,[11],172 mg/kg
same,Loss of righting reflex,[12],144 mg/kg
same,HYPO,[13],>20 mg/kg
same,LD50,[4],300 mg/kg
CN(C)CCC=C1c2ccccc2CCc2ccccc21 [AMITRIPTYLINE],ED50,[14],8 mg/kg
same,LD50,[15],70 mg/kg
same,Reserpine hypothermia,[16],0.15 mg/kg
same,ED50,[17],4.4 mg/kg
same,IC50,[18],2500 nM
same,ED50,[19],14 mg/kg
same,Mouse behavior activity,[20],Partial stimulant
same,HYPO,[13],<0.5 mg/kg
NC1=NC(c2c(Cl)cccc2Cl)CN1 (stereo not given),ED50,[21],6.5 mg/kg
same,ED50,[9],inactive
same,Reserpine hypothermia,[16],0.15 mg/kg
same,IC50,[22],7.8 µM
same,IC50,[23],100 nM
same,HYPO,[13],<0.5 mg/kg
same,LD50,[4],70 mg/kg
CN1CC(c2ccccc2Cl)N=C1N (stereo not given),ED50,[21],18.3 mg/kg
same,Reserpine hypothermia,[16],0.15 mg/kg
same,IC50,[24],30 µM
same,IC50,[25],500 nM
same,HYPO,[13],<0.5 mg/kg
